The text below walks through data of ChEMBL document CHEMBL3992563, “Piperazines as nootropic agents: New derivatives of the potent cognition-enhancer DM235 carrying hydrophilic substituents” (Bioorg Med Chem, 2017).

Data set [1] is described as follows: Half life in PBS at 1 uM by LC-MS/MS analysis. The data set is classed as physicochemical. The gist of the method:
(§1)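 Analyte at 1 µM final in PBS or in plasma from male Sprague-Dawley rats (plasma stored at −80 °C), incubated at 37 °C. Sampled in triplicate at 0, 30, 60 and 120 min, then internal standard added. Quantified by ESI-positive LC-MS/MS in MRM mode (C18 column, formic acid/acetonitrile gradient) against calibration from 0–1.00 µM. Enalapril checked plasma hydrolytic activity; t1/2 extrapolated from concentration-time curves.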

For data set [2], the system named is Mus musculus. Put plainly: Toxicity in sc dosed CD-1 albino mouse assessed as effect on motor co-ordination at cognition enhancing MED by rota rod test. The data set is classed as organism-based. Conditions: in vivo.
The test system of data set [3] is Mus musculus. Nature of the data set: Cognition enhancing effect in sc dosed CD-1 albino mouse assessed as reversal of scopolamine-induced amnesia by measuring difference between training session and retention session time at MED treated 20 mins prior to training session followed by scopolamine challenge immediately after training session by passive avoidance test. It counts as functional. The gist of the method: (§2)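 Mouse passive-avoidance test using a modified Jarvik–Kopp protocol. Drug in saline with 10% DMSO, given s.c. 20 min before training in a 1:10 dilution series up to 10 mg/kg. Scopolamine 1.5 mg/kg i.p. given right after the punishment/training session. Saline controls got an extra saline injection. Each value is the mean of 12–14 mice; the read-out is minimal effective dose.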

In data set [4] the test system is Mus musculus. Put plainly: Toxicity in sc dosed CD-1 albino mouse assessed as effect on spontaneous motility at cognition enhancing MED by hole-board test. It counts as organism-based. Conditions: in vivo.
The subject of data set [5] is Plasma. Nature of the data set: Drug level in Sprague-Dawley rat plasma treated with (4-Acetyl-1-(4-fluorophenylsulfonyl)piperazin-2-yl)methyl acetate at 1 uM after 60 mins by LC-MS/MS analysis. The data set is classed as ADME, cell-free. Conditions: 1 h. The gist of the method:
as §1

The subject of data set [6] is Mus musculus. Nature of the data set: Potency index, ratio of piracetam MED to compound MED for cognition enhancing effect in sc dosed CD-1 albino mouse. The data set is classed as functional.
The nature of data set [7]: Half life in Sprague-Dawley rat plasma at 1 uM by LC-MS/MS analysis. The data set is classed as ADME, cell-free. Put shortly:
as §1

The subject of data set [8] is Mus musculus. Nature of the data set: Toxicity in sc dosed CD-1 albino mouse assessed as gross behavior abnormality at cognition enhancing MED. It counts as organism-based. Conditions: in vivo.
Data set [9] deals with Mus musculus. Put plainly: Cognition enhancing effect in sc dosed CD-1 albino mouse assessed as reversal of scopolamine-induced amnesia treated 20 mins prior to training session followed by scopolamine challenge immediately after training session by passive avoidance test. The data set is classed as functional. Conditions: CD-1, sc, read-out: MED. Put shortly:
as §2

Data set [10] relates to Plasma. Nature of the data set: Drug level in Sprague-Dawley rat plasma treated with (4-Benzoyl-1-propionylpiperazin-2-yl)methyl acetate at 1 uM after 60 mins by LC-MS/MS analysis. The data set is classed as ADME, cell-free. Conditions: 1 h. Put shortly: as §1
For data set [11], the system named is Plasma. Nature of the data set: Drug metabolism in Sprague-Dawley rat plasma assessed as 1-(4-(4-Fluorophenylsulfonyl)-3-(hydroxymethyl)piperazin-1-yl)ethanone formation at 1 uM after 60 mins by LC-MS/MS analysis. It counts as ADME, cell-free. Conditions: 1 h. The gist of the method: as §1
A short description of data set [12]: Stability in Sprague-Dawley rat plasma assessed as parent compound remaining at 1 uM after 2 hrs by LC-MS/MS analysis. The data set is classed as ADME, cell-free. Conditions: read-out: Stability. Put shortly:
as §1

Data set [13] has as its system Plasma. Put plainly: Drug level in Sprague-Dawley rat plasma treated with (1-Acetyl-4-(4-fluorophenylsulfonyl)piperazin-2-yl)methyl acetate at 1 uM after 60 mins by LC-MS/MS analysis. It counts as ADME, cell-free. Conditions: 1 h. The gist of the method: as §1
Data set [14] concerns Plasma. Nature of the data set: Drug level in Sprague-Dawley rat plasma treated with (1-Benzoyl-4-propionylpiperazin-2-yl)methyl acetate at 1 uM after 60 mins by LC-MS/MS analysis. The data set is classed as ADME, cell-free. Conditions: 1 h. The gist of the method: as §1

A word on the half-life: it is the time in which the quantity being followed falls by half. With `CC(=O)N1CCN(S(=O)(=O)c2ccc(F)cc2)C(CO)C1` (stereo unspecified), the half-life at 1 µM in data set [1] and in data set [7] was no less than 240 min throughout. For the same compound, the Activity entry in the data set with Mus musculus [2], in the data set on Mus musculus [4] and in the data set on Mus musculus [8] was “Non-Toxic” each time. For the same compound, the Time in the data set with Mus musculus [3] is recorded as 66.2 s. In addition, the Drug metabolism result in the data set with Plasma [5] is reported as “Metabolite_Detected”. Further, the Ratio in the data set with Mus musculus [6] is listed as 3 - 300. Further, the minimal effective dose in the data set with Mus musculus [9] is 1 mg/kg.

With `CCC(=O)N1CCN(C(=O)c2ccccc2)CC1CO` (stereo unspecified), the half-life at 1 µM in data set [1] and in data set [7] was no less than 240 min in each case. The Activity result with Mus musculus [2], in the data set with Mus musculus [4] and in the data set on Mus musculus [8] was “Non-Toxic” each time. Further, in the data set on Plasma [10], the Drug metabolism entry is on record as “Metabolite_Detected”. Besides, the Time in the data set on Mus musculus [3] was 72.7 s. Besides, the Ratio with Mus musculus [6] was 3 - 300. Also, the minimal effective dose in the data set on Mus musculus [9] came to 10 mg/kg.

As for `CC(=O)OCC1CN(C(C)=O)CCN1S(=O)(=O)c1ccc(F)cc1` (stereo unspecified), the half-life at 1 µM in data set [1] is no less than 240 min; in data set [7] it was 29 min. In addition, the Activity result in the data set on Mus musculus [2], with Mus musculus [4] and with Mus musculus [8] was “Non-Toxic” each time. The Time with Mus musculus [3] is recorded as 56.8 s. Also, the Ratio with Mus musculus [6] is recorded as 3 - 300. In the data set with Plasma [11], the Drug metabolism entry is listed as “Metabolite_Detected”. For the same compound, the minimal effective dose with Mus musculus [9] amounted to 0.1 mg/kg. For the same compound, the remaining at 2 h, 1 µM in data set [12] was no more than 10%.

As for `CC(=O)N1CCN(S(=O)(=O)c2ccc(F)cc2)CC1CO` (stereo unspecified), the half-life at 1 µM in data set [1] and in [7] was no less than 240 min throughout. In addition, the Activity entry with Mus musculus [2], with Mus musculus [4] and with Mus musculus [8] was “Non-Toxic” in each case. In the data set with Mus musculus [3], the Time stood at 48 s. The Ratio in the data set on Mus musculus [6] is recorded as 3 - 300. In the data set with Mus musculus [9], the minimal effective dose was determined as 10 mg/kg. Further, the Drug metabolism result in the data set with Plasma [13] is “Metabolite_Detected”.

With `CCC(=O)N1CCN(C(=O)c2ccccc2)C(CO)C1` (stereo unspecified), the half-life at 1 µM in data set [1] and in data set [7] was no less than 240 min in each case. In addition, the Activity result in the data set on Mus musculus [2], in the data set on Mus musculus [4] and with Mus musculus [8] was “Non-Toxic” throughout. The Time with Mus musculus [3] was 52.6 s. Besides, the Drug metabolism result with Plasma [14] is “Metabolite_Detected”. Moreover, the Ratio in the data set with Mus musculus [6] is on record as 3 - 300. The minimal effective dose in the data set on Mus musculus [9] came out at 0.1 mg/kg.
